Entries after “also recorded” stand apart in the source; their conditions may differ. Where only a bound is given, the exact number is not on record here.

As usually defined, the solubility is the concentration that dissolves in the medium under given conditions. A high value points to a readily soluble substance.

Data set [1] has as its system ARPE-19 cells. Briefly: Cytoprotection against paraquat-induced oxidative damage. It counts as cell-based, human. The following applies: 10 mM paraquat, 48 h; for cytoprotection against paraquat-induced cell death: chelators, Figure S5; for cytoprotection against paraquat damage: prochelators.
The format of data set [2] is binding. As to conditions: for calcein fluorescence upon addition of chelator: 4 μM chelator (2 equivalents), 2 μM calcein-Fe^3+, PBS pH 7.4. The method, boiled down: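 Fe3+-calcein formed by equilibrating 4 μM ferric ammonium citrate with 4 μM calcein in PBS for 4 h. Compounds were freshly made at 100 μM in PBS pH 7.4; for activation, 100 μM prochelator was incubated with 5 mM H2O2 for 12 h. 2 μM Fe3+-calcein plus 4 μM compound or mixture, 2 h, 25 °C; fluorescence at 485/535 nm. Triplicate wells averaged; calcein-only wells = 100%.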

Data set [3] concerns ARPE-19 cells. Put plainly: Cytoprotection against H2O2-induced oxidative damage. It counts as cell-based, human. The method, boiled down:
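ARPE-19 cells were grown to confluence (DMEM/F12 1:1, 10% FBS, 37 °C, 5% CO2) and washed with MEM. Cells were pretreated 5 h with prochelators or chelators in MEM, then given 200 μM H2O2 (final) and incubated 19 h more. Viability read by CellTiter-Blue, as % of MEM-only control; H2O2-only as negative control; triplicate, SD.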

Data set [4] is described as follows: UV-Vis spectrophotometry of hydrolysis equilibrium in PBS pH 7.4. As to conditions: for hydrolysis equilibrium constant K: PBS pH 7.4, equilibrated mixtures at various concentrations; for fold improved hydrolytic stability compared to BSIH: from K values. It counts as physicochemical. The method, boiled down:
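DMSO stocks were diluted into PBS pH 7.4 (100 μM). Spectra were recorded in 1-cm quartz cuvettes every 1 min over 30 min; 100 μM isoniazid + 100 μM aldehyde fragment served as reference. For K, equilibrated solutions at several initial concentrations were read at 263 and 321 nm, and component concentrations were solved from fitted extinction coefficients. K = [INH][FBA]/[prochelator], averaged across concentrations.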

The conditions of data set [5]: cited from earlier work.
The nature of data set [6]: 1H NMR characterization of hydrolytic stability in D2O. The class given is physicochemical. The method, boiled down:
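Prochelator stocks (10 mM in DMSO-d6) diluted to 500 μM in D2O with 5% DMSO-d6, or to 200 μM with 2% DMSO-d6 for one analog. Solutions equilibrated 1 h before 1H NMR. Intact prochelator and isoniazid fraction estimated by integrating the hydrazone-compound aromatic peak against the corresponding isoniazid peak.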

The test system of data set [7] is ARPE-19 retinal pigment epithelial cells. Put plainly: Inherent cytotoxicity, CellTiter-Blue viability. The class given is cell-based, human. As to conditions: 72 h incubation, up to 100 μM. The method, boiled down:
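Confluent ARPE-19 cells (DMEM/F12 1:1 with 10% FBS, 37 °C, 5% CO2) were washed three times with MEM. Cells were exposed to prochelators at 5–100 μM final in MEM with up to 1% DMSO for 72 h. Viability measured by CellTiter-Blue; triplicate runs, standard deviation.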
(In general: Alamar Blue is a resazurin reagent that responds to reducing activity.)

For data set [8] the following is noted: same concentration (500 μM); cited from earlier work.
The conditions of data set [9]: cited from earlier work. The source holds these as a separate data set.
The conditions of data set [10]: comparable solutions (500 μM); cited from earlier work.
The conditions of data set [11]: pH 7.4, total ligand 10 µM, iron 1 µM; cited from earlier work.
Data set [12] is described as follows: Solubility in aqueous buffers. It counts as physicochemical. The following applies: aqueous buffer.
The next data set has as its system H9c2 cardiomyoblasts. As to conditions: after 72 h; cited from earlier work.
Setting [13] is: prochelators, 5 h pre-incubation, 200 μM H2O2, viability after 19 h.

Take `CNC(=S)N/N=C/c1ccccc1O` [SMTH, (E)-2-(2-hydroxybenzylidene)-N-methylhydrazine-1-carbothioamide]: the “cytoprotection against paraquat-induced cell death” value in the data set with ARPE-19 cells [1] is reported as “failed to protect cells”. Moreover, the “calcein fluorescence upon addition of chelator” value in data set [2] is listed as “no effect on the quenched signal”. The “cytoprotection from peroxide damage” value with ARPE-19 cells [3] (chelators, H2O2-stressed cells, Figure S4) is listed as “no protective effect”.
Consider `COc1ccc(B2OC(C)(C)C(C)(C)O2)c(/C=N/NC(=O)c2ccncc2)c1` [(p-OMe)BSIH, (E)-N’-(5-methoxy-2-(4,4,5,5-tetramethyl-1,3,2-dioxaborolan-2-yl)benzylidene)isonicotinohydrazide], for which, in [4], the “hydrolysis equilibrium constant K” value is recorded as “(1.1 ± 0.1) × 10^−5 M” and the “fold improved hydrolytic stability compared to BSIH” value stood at 1.3 fold. Moreover, in [5], the “increase in H2O2-dependent conversion rate relative to the m-Cl compound” value is roughly 5 fold. In data set [6] (500 μM in D2O, 5% DMSO-d6, 1 h equilibration), this compound yielded an INH at equilibrium of 15%. Besides, in the data set with ARPE-19 cells [3] (setting [13]), the “concentration effective for cytoprotection” value is 25 µM.
For the compound `CC1(C)OB(c2cc3c(cc2/C=N/NC(=O)c2ccncc2)OCO3)OC1(C)C` [(MD)BSIH, (E)-N’-((6-(4,4,5,5-tetramethyl-1,3,2-dioxaborolan-2-yl)benzo[d][1,3]dioxol-5-yl)methylene)isonicotinohydrazide], in data set [7], the cytotoxicity result is reported as “non-toxic”. In data set [4], the “hydrolysis equilibrium constant K, fold lower than parent BSIH” value is recorded as ~ 2 fold; the “hydrolysis equilibrium constant K” value was “(8.0 ± 0.6) × 10^−6 M”; the “fold improved hydrolytic stability compared to BSIH” value came to 1.9 fold. Moreover, in the data set with ARPE-19 cells [1], the “cytoprotection against paraquat damage” value is recorded as “dose-dependent recovery of cell viability”. Also, in data set [6] (200 μM in D2O, 2% DMSO-d6), the “hydrolysis fragments in the equilibrated solution” value amounted to 20%. In addition, the “increase in chelator released compared to BSIH” value in data set [2] (after H2O2 activation) was 50%. For the same compound, the “concentration effective for cytoprotection” value with ARPE-19 cells [3] (setting [13]) is 25 µM.
Regarding `Oc1ccccc1/C=N/NC(=S)Nc1ccccc1` [SPTH, (E)-2-(2-hydroxybenzylidene)-N-phenylhydrazine-1-carbothioamide], the “cytoprotection against paraquat-induced cell death” value with ARPE-19 cells [1] is ~ 40%. In addition, the “calcein fluorescence upon addition of chelator” value in [2] was “failed to fully restore calcein emission”.
In the case of `CC1(C)OB(c2ccccc2/C=N/NC(=O)c2ccncc2)OC1(C)C` [BSIH, (E)-N’-(2-(4,4,5,5-tetramethyl-1,3,2-dioxaborolan-2-yl)benzylidene)isonicotinohydrazide], the cytotoxicity result in [7] was “non-toxic”. In addition, the “cytoprotection against paraquat damage” value with ARPE-19 cells [1] is “failed to protect cells from paraquat damage; also recorded: lack of cytoprotection”. Also, the “SIH generated from peroxide activation” value in data set [8] is 51%. The stability in plasma result in [9] (10 h incubation in plasma) is “little degradation”. The “intact prochelator at equilibrium” value in [10] is given as 80%.
In the case of `C/C(=N\NC(=O)c1ccncc1)c1ccccc1O` [HAPI, (E)-N’-(1-(2-hydroxyphenyl)ethylidene)isonicotinohydrazide, reference compound], the “cytoprotection against paraquat-induced cell death” value in the data set with ARPE-19 cells [1] is reported as ~ 40%.
With `O=C(O)CN(CC(=O)O)Cc1cc2c(cc1O)Oc1cc(O)c(CN(CC(=O)O)CC(=O)O)cc1C21OC(=O)c2ccccc21` [Calcein], the pFe in [11] is reported as 20.3.
The compound `COc1ccc(/C=N/NC(=O)c2cccnc2)c(B2OC(C)(C)C(C)(C)O2)c1` [(m-OMe)BSNH, (E)-N’-(4-methoxy-2-(4,4,5,5-tetramethyl-1,3,2-dioxaborolan-2-yl)benzylidene)nicotinohydrazide] showed a solubility in data set [12] of no less than 300 µM.
As to `C/C(=N\NC(=O)c1ccncc1)c1ccccc1OCc1ccc(B2OC(C)(C)C(C)(C)O2)cc1` [BHAPI], the TC50 in the data set with H9c2 cardiomyoblasts is 37.1 ± 7.7 µM.
With `CNC(=S)N/N=C/c1ccccc1B1OC(C)(C)C(C)(C)O1` [BSMTH, (E)-N-methyl-2-(2-(4,4,5,5-tetramethyl-1,3,2-dioxaborolan-2-yl)benzylidene)hydrazine-1-carbothioamide], in the data set on ARPE-19 cells [1], the “cytoprotection against paraquat damage” value was “lack of cytoprotection”. In the data set with ARPE-19 cells [3] (setting [13]), the “cytoprotection from peroxide damage” value is given as “lack of cytoprotection; also recorded: ineffective”.
The corresponding values for `CC1(C)OB(c2ccccc2/C=N/NC(=S)Nc2ccccc2)OC1(C)C` [BSPTH, (E)-N-phenyl-2-(2-(4,4,5,5-tetramethyl-1,3,2-dioxaborolan-2-yl)benzylidene)hydrazine-1-carbothioamide] are “lack of cytoprotection” and “modest cellular protection”.
`COc1ccc(/C=N/NC(=O)c2ccncc2)cc1B1OC(C)(C)C(C)(C)O1` [(m-OMe)BIIH, (E)-N’-(4-methoxy-3-(4,4,5,5-tetramethyl-1,3,2-dioxaborolan-2-yl)benzylidene)isonicotinohydrazide]: the “UV-Vis spectrum over time in PBS buffer” value in data set [4] (PBS buffer, Figure S3) is recorded as “remains unchanged over time”. Besides, the “hydrolysis products by 1H NMR upon dilution in D2O” value in [6] (500 μM in D2O, 5% DMSO-d6) was “no additional peaks corresponding to potential hydrolysis products were observed”. Further, the “cytoprotection from peroxide damage” value in the data set on ARPE-19 cells [3] (setting [13]) is “lack of cytoprotection”.
As for `COc1ccc(O)c(/C=N/NC(=O)c2ccncc2)c1` [(p-OMe)SIH, (E)-N’-(2-hydroxy-5-methoxybenzylidene)isonicotinohydrazide], in the data set on ARPE-19 cells [1], the “cytoprotection against paraquat-induced cell death” value is listed as ~ 40%. Also, in data set [2], the “calcein fluorescence upon addition of chelator” value is “more than 90%”.
Compound `COc1ccc(/C=N/NC(=O)c2ccncc2)c(O)c1` [(m-OMe)SIH] gave a solubility in [12] of no more than 50 µM.
For `O=C(N/N=C/c1ccccc1O)c1ccncc1` [SIH, (E)-N’-(2-hydroxybenzylidene)isonicotinohydrazide], the “cytoprotection against paraquat-induced cell death” value with ARPE-19 cells [1] is on record as ~ 40%. The stability in buffer result in data set [9] (buffer at pH 7.4) was “remains intact”. Besides, the “stability in cell culture media and plasma” value in data set [9] (cell culture media and plasma) is on record as “degrades within hours”.
As for `COc1ccc(/C=N/NC(=O)c2cccnc2)c(O)c1` [(m-OMe)SNH, (E)-N’-(2-hydroxy-4-methoxybenzylidene)nicotinohydrazide], the “calcein fluorescence upon addition of chelator” value in data set [2] was “more than 90%”. This compound came in with a solubility in data set [12] of no less than 300 µM.

Source of the values: article PMC6314015 (Bioorganic & medicinal chemistry, 2018).
